These results are taken from PubChem BioAssay AID504382 (The Scripps Research Institute Molecular Screening Center, 2011).

The whole screen tested about 2,500 compounds, of which about 460 (18%) were called active. These entries were drawn from the full list. Values without a mark were called inactive.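 The calls were made as follows: active = mean activation above a cutoff of low control average plus 3 SD from the earlier screen (cut at about 12% in these data); inactive = the rest.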

The assay is described as follows: compound fluorescence interference without thin filaments, confirmation, artefact control for cardiac RTF calcium sensitizer project, biochemical (AID 504382). Conditions: IANBD fluorescence interference counterscreen, buffer, EC20 Ca2+; at 7.2 µM; stronger effect = higher value; scaled: EC20 calcium 0, EC100 calcium 100. The procedure, abridged:
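Medium: MOPS buffer, 190 mM, with KCl, MgCl2, EGTA, NTA, DTT, pH 7.20; Dosing: one dose of 7.2 µM, 0.7% DMSO; Probe or stimulus: calcium at EC20 level, 0.472 mM final; Incubation: 15 min, 25 °C; Evaluation: compound fluorescence interference relative to control well signal range; Signal: fluorescence, 480/540 nm.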
(In general: Counterscreens check selectivity or assay interference.)
`CN(/N=C/c1ccc(N(C)C)cc1)C1=NS(=O)(=O)c2ccccc21`: the fluorescence artifact activation is 6.25%. The figure for `O=C1N/C(=C\c2ccc(N3CCOCC3)c(F)c2)C(=O)N1Cc1ccccc1` is 0.25%. The figure for `CN1CCN(/N=C/c2ccc(OCc3ccccc3)cc2)CC1` is 107% (active). The figure for `O=C(COc1ccccc1)NC(=S)Nc1cccc(NC(=O)c2ccccc2Cl)c1` is 0.01%; for `CCNC(=S)NNC(=O)CCn1cc(C)cn1` it is -0.01%. `OCCNCc1cccc(OCc2ccc(Cl)cc2)c1`: the fluorescence artifact activation is 61% (active).

On to `CN1CCS/C1=C\C=C1/SC(=S)N(CC(=O)O)C1=O`, for which the fluorescence artifact activation is -0.02%. For `Cc1ccc(CSc2nnc(SCC(=O)N/N=C/c3ccccc3OCC(=O)O)s2)cc1`, the fluorescence artifact activation was 4.19%.

As to `COc1cc(/C=C(\C#N)c2nc3ccccc3[nH]2)cc(OC)c1O`, the fluorescence artifact activation was 6.16%. The figure for `O=C(NCc1cccc(F)c1)c1cccc2c1C(=O)c1ccc(N3CCCC3)cc1S2(=O)=O` is -0.02%.

As to `CCN(CC)c1ccc(/C=C/c2cccc[n+]2C)c(OC)c1`, the fluorescence artifact activation is 22.6% (active). On to `Cc1ccccc1Cn1cccc1/C=C1/C(=N)N2C=CSC2=NC1=O`, for which the fluorescence artifact activation was 0.51%. To `CN1CC[C@@H]2C(=O)N3CCc4ccc(Br)cc4[C@@H]3C[C@@H]21` belongs 0.24%; to `Cc1c(C(=O)NCc2ccc3c(c2)cc(C)n3C)cccc1[N+](=O)[O-]`, 0.13%; to `CCOC(=O)/C(C#N)=C/c1ccc(N2CCN(Cc3ccccc3)CC2)cc1`, 82.2% (active).

Consider `O=C(CCc1nc2sc3c(c2c(=O)[nH]1)CCCC3)Nc1ccccc1Cl`, for which the fluorescence artifact activation is 31.9% (active). The figure for `Cc1nnc(N/N=C/c2ccc(O)c([N+](=O)[O-])c2)[nH]c1=O` is 8.03%; for `COc1ccc(C(=O)Cn2cnc3ccccc3c2=O)cc1OC` it is 0.22%; for `Cc1nnc(NC(=O)CS(=O)(=O)Cc2ccccc2)s1` it is -0.07%.

On to `COc1cc(OC)c(NC(=O)c2cc3ccccc3cc2O)cc1Cl`, for which the fluorescence artifact activation is 0.48%. The figure for `Cc1ccc(N=C2NC(=O)/C(=C/c3cn(C)c4ccccc34)S2)cc1C` is 0%.

Consider `Nc1nc(NCc2ccco2)nc(N2CCCCCC2)c1[N+](=O)[O-]`, for which the fluorescence artifact activation is 1.86%.

In the case of `Cc1nnc(SCC(=O)NC(C)(C)C)n1C1CCCCC1`, the fluorescence artifact activation is 10.9%.

Consider `C=CCNC(=O)c1cccc2c1C(=O)c1ccc(N3CCCC3)cc1S2(=O)=O`, for which the fluorescence artifact activation is 0.04%. The figure for `Cc1cc(NC(=O)/C(C#N)=C\c2ccc(-c3ccc(SC(F)F)cc3)o2)n(-c2ccccc2)n1` is 136% (active); for `O=C(NC1CCCCC1)c1cccc2c1C(=O)c1ccc(N3CCC(Cc4ccccc4)CC3)cc1S2(=O)=O` it is 0.54%; for `CCN1CCN(Cc2c(O)ccc3c2O/C(=C\c2ccc(C)cc2)C3=O)CC1` it is 0.17%. To `CC(/C=C/c1ccc(N(C)C)cc1)=N/N=C1/NC(=O)CC(C(=O)Nc2ccc(Cl)cc2)S1` (centres undefined) belongs 0.15%; to `Fc1ccc(CNCc2ccc(Br)cc2)cc1`, 0.02%; to `COc1ccc(-c2ccc(C3C(C#N)=C(N)Oc4n[nH]c(C)c43)o2)cc1` (centres undefined), 14.3% (active). To `CC(O)Cc1cn([C@@H](CCCCN)C(=O)N2CCNCC2)nn1` (some centres undefined) belongs 0.06%.

Turning to `CC(C)CSC1=NSC2=NC(=O)/C(=C\c3coc4ccccc4c3=O)C(=N)N12`, the fluorescence artifact activation was 12.7% (active). Take `COc1ccc(NC(=O)/C(C#N)=C\c2ccc(N3CCOCC3)o2)cc1`: the fluorescence artifact activation is 8.28%.

Regarding `N#C/C(=C/c1ccc(N2CCCCC2)o1)C(=O)Nc1ccc(Cl)cc1`, the fluorescence artifact activation is 36.7% (active). To `COc1ccc(C2c3ccc(O)cc3Oc3ncn(Cc4ccco4)c(=N)c32)cc1` (centres undefined) belongs 0.14%.

For `COCCN(C(=S)Nc1cccc(OC)c1)C1CCN(C(C)=O)CC1`, the fluorescence artifact activation is 0.16%.

In the case of `CCN(CC)S(=O)(=O)c1ccc2c(c1)nc(CCC(=O)Nc1ccc3c(c1)OCO3)n2C`, the fluorescence artifact activation is 0.09%. In the case of `COc1ccc(C2c3ccc(O)cc3Oc3ncn(CCN4CCOCC4)c(=N)c32)cc1OC` (centres undefined), the fluorescence artifact activation was 5.12%. To `COc1cc(/C=C2/SC(=S)N(CCC(=O)Nc3ccccc3)C2=O)cc(OC)c1OC` belongs 0.06%; to `CC(C)NC(=S)N/N=C/c1sc(N2CCCCC2)nc1-c1cccs1`, 0.18%; to `Cn1ncc(N=Cc2c(O)ccc3ccccc23)c1C(=O)Nc1cccc(Cl)c1`, 0.09%. To `CCOc1cc(C2C3=C(CCCC3=O)N(C)C3=C2C(=O)CCC3)cc(Cl)c1O` belongs -0.02%; to `CCOC(=O)c1ccc(NC(=O)c2cc3c(C)nn(-c4ccccc4Cl)c3s2)s1`, 1.59%. The figure for `Cc1ccccc1C(=O)NC(=S)NC1CC1` is 0.12%. For the compound `O=C(CNCc1cccs1)Nc1cc(S(=O)(=O)N2CCCC2)ccc1Cl`, the fluorescence artifact activation is 4.18%.

In the case of `Nc1nnnn1/N=C/c1cc(Cl)cc(Cl)c1O`, the fluorescence artifact activation is 0.11%. To `S=C(Nc1ccc(N2CCOCC2)cc1)Nc1ccc2nc(-c3ccco3)c(-c3ccco3)nc2c1` belongs 8.46%. For the compound `COc1ccc2c(CC(=O)N[C@@H](Cc3c[nH]c4ccccc34)C(=O)O)cc(=O)oc2c1`, the fluorescence artifact activation is 4.51%.

Regarding `O=C1S/C(=C\c2ccc(N3CCOCC3)o2)C(=O)N1Cc1ccc(F)cc1`, the fluorescence artifact activation is -0.07%. The figure for `CC(C)NC(=O)/C(C#N)=C\c1ccc(N(C)C)o1` is 48.4% (active); for `C=CCn1cccc(C(=O)Nc2ccc(OC)c(Cl)c2)c1=O` it is 0.54%. Turning to `Cc1ccsc1C1NC(=O)c2c(sc3c2CCN(C)C3)N1` (centres undefined), the fluorescence artifact activation is 28.8% (active). To `C[C@H](CO)N1C[C@H](C)[C@@H](CN(C)Cc2ccncc2)Oc2c(NS(=O)(=O)c3ccc(F)cc3)cccc2C1=O` belongs 0.19%; to `C=C(C)c1cccc(C(C)(C)NC(=O)Nc2cccnc2)c1`, 5%. The figure for `CCCCNc1nc(-c2ccccc2)nc(-n2ccnc2)n1` is 1.09%; for `COc1cccc(/C=C(/C#N)c2nc3ccccc3[nH]2)c1OC(C)C(=O)O` (centres undefined) it is 0.54%; for `Cc1ccccc1C(=O)c1cccn1CC(=O)NCCCN1CC(C)CC(C)C1` (centres undefined) it is 0.1%. On to `O=C(Nc1nc(-c2nc3ccccc3s2)cs1)C1COc2ccccc2O1` (centres undefined), for which the fluorescence artifact activation was 11.1%. As to `N#C/C(=C\c1ccc(N2CCOCC2)o1)C(=O)NC1CCCCC1`, the fluorescence artifact activation was 10.5%. To `O=C(C1=NN(c2ccccc2)C2C(=O)N(c3ccccc3Cl)C(=O)C12)c1ccccc1` (centres undefined) belongs 1.06%; to `O=C(O)c1ccccc1-c1ccc(/C=C2\SC(=O)N(c3ccccc3)C2=O)o1`, 0.06%; to `CN(C)c1ccc(/C=C/c2nc3ccccc3c(=O)n2CCO)cc1`, 127% (active). In the case of `COC(=O)c1cc(-c2cccc(OC)c2)n[nH]1`, the fluorescence artifact activation was 1.23%.

`O=C(CSc1ccc(Cl)cc1)Nc1nnc(-c2cccc([N+](=O)[O-])c2)s1`: the fluorescence artifact activation is 0.01%.

Consider `CC1CCCCC1NS(=O)(=O)CCNC(=O)c1ccccc1` (centres undefined), for which the fluorescence artifact activation was -0.01%.

For `C#CCN1c2ccccc2Sc2cccnc21`, the fluorescence artifact activation was 0.15%. To `CN1/C(=C\C=C2/SC(=S)NC2=O)C(C)(C)c2ccccc21` belongs 0.11%; to `CCOC(=O)c1c(C)[nH]c(C2=NNC(=NC(C)COC)SC2)c1C` (centres undefined), 22% (active); to `CC(C)C12CN(C(=O)c3ccccc3[N+](=O)[O-])CC(C(C)C)(CN(C(=O)c3ccccc3[N+](=O)[O-])C1)C2=O`, 0.02%. With `O=C(COc1ccccc1F)NC1CC1`, the fluorescence artifact activation is 10.7%. As to `N#CC1(C#N)CC(C=O)=C(N)C1(C#N)CC(=O)c1ccc(F)cc1` (centres undefined), the fluorescence artifact activation was 2.93%. The figure for `Cc1ccc(-c2noc(-c3c(C)noc3C)n2)cc1` is 2%; for `O=c1[nH]c2ccccc2nc1/C=C/c1ccccc1` it is 119% (active); for `O=C(Cc1c(F)cccc1Cl)Nc1nccs1` it is 0.01%.

With `Nc1ccc2nc(-c3ccccc3)cnc2c1`, the fluorescence artifact activation is 26.1% (active). The figure for `CCN1/C(=C2\SC(=S)N(Cc3ccccc3)C2=O)Sc2ccccc21` is 0.08%. To `CS(=O)(=O)N(CC(=O)O)Cc1cccc(CN(CC(=O)O)S(C)(=O)=O)c1` belongs 0.86%.

On to `O=C(COC(=O)c1ccc(O)cc1)Nc1ccc2c(c1)OCCO2`, for which the fluorescence artifact activation is 13.1% (active).

Regarding `Cc1ccc2c(CN3CCCc4ccccc43)cc(=O)oc2c1C`, the fluorescence artifact activation is -0.04%. To `Cn1ncc(Cl)c1C(=O)Nc1cccc(Cl)c1` belongs 0.09%; to `Nc1nc(SCC(=O)Nc2ccccc2)nc2nc3c(cc12)CCCC3`, 0.24%. To `CCn1c(O)c(/C=N/N=C/c2ccc(OC)cc2)c2cc(C3=NNC(=O)CC3)ccc21` belongs 5.84%; to `CCN(CC)c1ccc2cc(S(=O)(=O)c3ccc(Cl)cc3)c(=O)oc2c1`, 156% (active); to `O=C(CN1C(=O)c2ccccc2C1=O)N1CCN=C1c1ccccc1`, 19.8% (active).

Take `CCCCn1c(=O)[nH]c2nc3cc(N)ccc3nc2c1=O`: the fluorescence artifact activation is 0.06%.

Regarding `CN1CC=C2C(C#N)=C(N)C(C#N)(C#N)[C@H](c3cccc(Cl)c3)C2C1` (some centres undefined), the fluorescence artifact activation was 10.2%. The figure for `Brc1ccc(-c2noc(-c3ccccn3)n2)o1` is 0.61%.

With `Cc1ccc(NC(=O)CO/N=C/c2ccc(N(C)C)cc2)cc1`, the fluorescence artifact activation was 0.03%. The figure for `Clc1cccc(C[n+]2cc(-c3ccccc3)n3c2CCC3)c1` is -0.06%.
